From ChEMBL document CHEMBL5653631, “A Potent and Selective ULK1 Inhibitor Suppresses Autophagy and Sensitizes Cancer Cells to Nutrient Stress” (iScience, 2018) come the findings set out here.

The target in test [1] is T1, Serine/threonine-protein kinase Nek11 (Homo sapiens) (UniProt Q8NG66).
T1 sequence (whole entry): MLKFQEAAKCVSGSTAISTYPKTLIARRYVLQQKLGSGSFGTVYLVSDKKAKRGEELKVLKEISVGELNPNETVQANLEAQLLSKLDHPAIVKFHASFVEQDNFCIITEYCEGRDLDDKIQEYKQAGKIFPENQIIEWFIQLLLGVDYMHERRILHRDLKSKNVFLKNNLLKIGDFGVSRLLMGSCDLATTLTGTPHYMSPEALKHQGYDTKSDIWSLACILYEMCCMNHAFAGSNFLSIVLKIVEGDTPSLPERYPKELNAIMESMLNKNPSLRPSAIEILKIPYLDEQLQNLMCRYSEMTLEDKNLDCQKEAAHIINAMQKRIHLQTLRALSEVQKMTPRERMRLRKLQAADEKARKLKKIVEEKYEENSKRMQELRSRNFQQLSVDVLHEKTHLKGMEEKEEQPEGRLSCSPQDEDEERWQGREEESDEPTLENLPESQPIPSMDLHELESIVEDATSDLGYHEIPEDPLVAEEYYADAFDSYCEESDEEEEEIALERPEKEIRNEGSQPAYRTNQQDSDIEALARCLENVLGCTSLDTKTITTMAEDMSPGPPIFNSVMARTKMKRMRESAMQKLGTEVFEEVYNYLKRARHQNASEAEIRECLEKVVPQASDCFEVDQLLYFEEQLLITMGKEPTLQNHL
Briefly: Inhibition of human recombinant NEK11 at 15 nM in presence of ATP by radiometric assay relative to control.

Test [2] addresses MAP/microtubule affinity-regulating kinase 3 (Homo sapiens) (UniProt P27448). Nature of the test: Inhibition of human recombinant MARK3 at 15 nM related to control ULK1.
In test [3] the target is T2, Serine/threonine-protein kinase TAO1 (Homo sapiens) (UniProt Q7L7X3).
T2 sequence (whole entry): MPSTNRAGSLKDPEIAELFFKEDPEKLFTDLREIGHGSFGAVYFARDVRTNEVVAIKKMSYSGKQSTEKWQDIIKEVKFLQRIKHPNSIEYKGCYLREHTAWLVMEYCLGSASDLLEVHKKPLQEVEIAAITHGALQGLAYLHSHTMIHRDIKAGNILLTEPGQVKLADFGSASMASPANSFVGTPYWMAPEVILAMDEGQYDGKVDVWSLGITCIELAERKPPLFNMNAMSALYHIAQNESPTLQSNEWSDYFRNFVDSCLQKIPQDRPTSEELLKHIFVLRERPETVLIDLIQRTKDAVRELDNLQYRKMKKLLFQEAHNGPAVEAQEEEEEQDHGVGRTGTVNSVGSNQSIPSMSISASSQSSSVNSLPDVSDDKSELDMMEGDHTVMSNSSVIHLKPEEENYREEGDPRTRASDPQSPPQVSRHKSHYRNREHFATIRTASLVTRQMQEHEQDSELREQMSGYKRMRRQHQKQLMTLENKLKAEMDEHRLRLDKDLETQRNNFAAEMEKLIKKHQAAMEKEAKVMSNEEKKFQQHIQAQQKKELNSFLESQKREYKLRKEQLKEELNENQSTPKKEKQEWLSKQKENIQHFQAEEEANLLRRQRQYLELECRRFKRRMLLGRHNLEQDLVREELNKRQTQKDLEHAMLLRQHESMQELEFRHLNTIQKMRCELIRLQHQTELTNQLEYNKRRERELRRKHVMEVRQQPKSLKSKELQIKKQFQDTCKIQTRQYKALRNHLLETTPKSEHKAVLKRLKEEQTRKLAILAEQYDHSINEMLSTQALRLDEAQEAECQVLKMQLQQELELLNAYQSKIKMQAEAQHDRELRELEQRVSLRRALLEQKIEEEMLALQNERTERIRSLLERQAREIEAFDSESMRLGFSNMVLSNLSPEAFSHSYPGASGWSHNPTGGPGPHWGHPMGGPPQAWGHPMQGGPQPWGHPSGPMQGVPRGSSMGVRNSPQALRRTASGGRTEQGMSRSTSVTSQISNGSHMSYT
Briefly: Inhibition of human recombinant TAO1 at 40 nM in presence of ATP by radiometric assay relative to control.

For test [4], the target named is Death-associated protein kinase 1 (Homo sapiens) (UniProt P53355). Nature of the test: Inhibition of human recombinant DAPK1 at 40 nM related to control ULK1.
In test [5] the target is ALK tyrosine kinase receptor (Homo sapiens) (UniProt Q9UM73). Nature of the test: Inhibition of human recombinant ALK at 500 nM related to control ULK1. An outline of the steps: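 Panel of 327 recombinant human kinases, each assayed in vitro by radiometric activity assay in duplicate at a single inhibitor concentration per compound, chosen with reference to its ULK1 inhibition. Activity remaining was expressed as percent of vehicle control, and percent inhibition was calculated as 100 minus percent activity remaining.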

Test [6] concerns the target MAP kinase-activated protein kinase 3 (Homo sapiens) (UniProt Q16644). Briefly: Inhibition of human recombinant MAPKAPK3 at 500 nM related to control ULK1.
The target in test [7] is DNA-PK/Ku70/Ku85 (Homo sapiens) (UniProt P78527+P12956+P13010). Briefly: Inhibition of human recombinant DNAPK at 500 nM related to control ULK1. The test is classed as protein-complex assay.
Test [8] addresses Serine/threonine-protein kinase B-raf (Homo sapiens) (UniProt P15056). Nature of the test: Inhibition of human recombinant BRAF at 500 nM related to control ULK1.
For test [9], the target named is T3, Serine/threonine-protein kinase 17A (Homo sapiens) (UniProt Q9UEE5).
T3 sequence (whole entry): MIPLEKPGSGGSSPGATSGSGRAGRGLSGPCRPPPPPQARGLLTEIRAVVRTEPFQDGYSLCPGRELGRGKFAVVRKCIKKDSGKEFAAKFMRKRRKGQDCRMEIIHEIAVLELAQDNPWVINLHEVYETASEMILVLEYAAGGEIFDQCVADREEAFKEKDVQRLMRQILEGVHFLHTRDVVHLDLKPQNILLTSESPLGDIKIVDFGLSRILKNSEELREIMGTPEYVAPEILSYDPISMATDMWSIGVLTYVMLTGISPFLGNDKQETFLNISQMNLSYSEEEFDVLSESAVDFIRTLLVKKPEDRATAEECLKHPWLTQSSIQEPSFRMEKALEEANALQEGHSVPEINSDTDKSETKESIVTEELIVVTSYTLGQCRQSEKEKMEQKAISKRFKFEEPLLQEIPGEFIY
Nature of the test: Inhibition of human recombinant DRAK1 at 500 nM related to control ULK1.

The species named for test [10] is Homo sapiens. Briefly: Inhibition of human recombinant CK1d at 500 nM related to control ULK1.

Chain of Serine/threonine-protein kinase B-raf (Homo sapiens) (P15056 whole entry): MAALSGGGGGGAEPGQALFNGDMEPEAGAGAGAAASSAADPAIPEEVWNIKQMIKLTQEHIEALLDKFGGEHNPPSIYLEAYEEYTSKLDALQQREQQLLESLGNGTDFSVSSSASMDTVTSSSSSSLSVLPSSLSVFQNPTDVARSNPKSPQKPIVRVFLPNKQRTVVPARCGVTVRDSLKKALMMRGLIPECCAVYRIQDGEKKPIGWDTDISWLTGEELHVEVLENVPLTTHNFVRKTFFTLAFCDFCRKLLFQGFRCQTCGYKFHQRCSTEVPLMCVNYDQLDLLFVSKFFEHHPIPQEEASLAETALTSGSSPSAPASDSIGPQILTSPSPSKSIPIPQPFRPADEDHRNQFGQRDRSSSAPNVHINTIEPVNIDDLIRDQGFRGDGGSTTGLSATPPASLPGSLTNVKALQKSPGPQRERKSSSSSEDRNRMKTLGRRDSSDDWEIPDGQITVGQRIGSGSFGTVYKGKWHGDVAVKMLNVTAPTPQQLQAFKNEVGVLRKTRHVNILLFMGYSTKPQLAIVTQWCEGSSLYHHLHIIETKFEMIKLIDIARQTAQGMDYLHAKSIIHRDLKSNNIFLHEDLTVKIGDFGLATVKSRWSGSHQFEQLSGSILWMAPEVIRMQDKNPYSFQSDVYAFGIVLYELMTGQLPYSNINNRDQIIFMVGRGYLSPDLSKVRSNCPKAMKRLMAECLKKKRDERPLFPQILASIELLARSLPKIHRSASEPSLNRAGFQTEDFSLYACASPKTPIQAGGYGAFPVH
Chain of MAP/microtubule affinity-regulating kinase 3 (Homo sapiens) (P27448 whole entry, looked up): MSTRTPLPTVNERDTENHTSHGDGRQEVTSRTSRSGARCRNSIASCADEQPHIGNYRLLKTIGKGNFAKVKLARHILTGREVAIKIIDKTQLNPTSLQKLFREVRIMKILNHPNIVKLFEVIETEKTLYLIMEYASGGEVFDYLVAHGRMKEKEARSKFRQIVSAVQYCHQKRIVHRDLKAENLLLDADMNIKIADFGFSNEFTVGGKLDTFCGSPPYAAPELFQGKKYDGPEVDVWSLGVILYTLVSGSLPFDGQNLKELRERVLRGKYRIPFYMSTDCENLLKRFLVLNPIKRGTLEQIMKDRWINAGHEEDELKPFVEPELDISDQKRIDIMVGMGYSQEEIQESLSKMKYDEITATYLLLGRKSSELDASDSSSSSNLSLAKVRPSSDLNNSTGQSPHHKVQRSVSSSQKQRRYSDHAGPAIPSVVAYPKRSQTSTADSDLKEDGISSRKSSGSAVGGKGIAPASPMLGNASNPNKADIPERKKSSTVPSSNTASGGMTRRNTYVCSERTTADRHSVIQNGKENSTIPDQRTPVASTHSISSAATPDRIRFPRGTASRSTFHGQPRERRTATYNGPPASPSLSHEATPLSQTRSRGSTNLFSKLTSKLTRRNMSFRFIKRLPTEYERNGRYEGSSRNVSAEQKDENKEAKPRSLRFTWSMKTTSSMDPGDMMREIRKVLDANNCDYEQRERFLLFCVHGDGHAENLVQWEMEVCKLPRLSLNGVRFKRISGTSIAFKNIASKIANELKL
Chain of Death-associated protein kinase 1 (Homo sapiens) (P53355 whole entry, looked up): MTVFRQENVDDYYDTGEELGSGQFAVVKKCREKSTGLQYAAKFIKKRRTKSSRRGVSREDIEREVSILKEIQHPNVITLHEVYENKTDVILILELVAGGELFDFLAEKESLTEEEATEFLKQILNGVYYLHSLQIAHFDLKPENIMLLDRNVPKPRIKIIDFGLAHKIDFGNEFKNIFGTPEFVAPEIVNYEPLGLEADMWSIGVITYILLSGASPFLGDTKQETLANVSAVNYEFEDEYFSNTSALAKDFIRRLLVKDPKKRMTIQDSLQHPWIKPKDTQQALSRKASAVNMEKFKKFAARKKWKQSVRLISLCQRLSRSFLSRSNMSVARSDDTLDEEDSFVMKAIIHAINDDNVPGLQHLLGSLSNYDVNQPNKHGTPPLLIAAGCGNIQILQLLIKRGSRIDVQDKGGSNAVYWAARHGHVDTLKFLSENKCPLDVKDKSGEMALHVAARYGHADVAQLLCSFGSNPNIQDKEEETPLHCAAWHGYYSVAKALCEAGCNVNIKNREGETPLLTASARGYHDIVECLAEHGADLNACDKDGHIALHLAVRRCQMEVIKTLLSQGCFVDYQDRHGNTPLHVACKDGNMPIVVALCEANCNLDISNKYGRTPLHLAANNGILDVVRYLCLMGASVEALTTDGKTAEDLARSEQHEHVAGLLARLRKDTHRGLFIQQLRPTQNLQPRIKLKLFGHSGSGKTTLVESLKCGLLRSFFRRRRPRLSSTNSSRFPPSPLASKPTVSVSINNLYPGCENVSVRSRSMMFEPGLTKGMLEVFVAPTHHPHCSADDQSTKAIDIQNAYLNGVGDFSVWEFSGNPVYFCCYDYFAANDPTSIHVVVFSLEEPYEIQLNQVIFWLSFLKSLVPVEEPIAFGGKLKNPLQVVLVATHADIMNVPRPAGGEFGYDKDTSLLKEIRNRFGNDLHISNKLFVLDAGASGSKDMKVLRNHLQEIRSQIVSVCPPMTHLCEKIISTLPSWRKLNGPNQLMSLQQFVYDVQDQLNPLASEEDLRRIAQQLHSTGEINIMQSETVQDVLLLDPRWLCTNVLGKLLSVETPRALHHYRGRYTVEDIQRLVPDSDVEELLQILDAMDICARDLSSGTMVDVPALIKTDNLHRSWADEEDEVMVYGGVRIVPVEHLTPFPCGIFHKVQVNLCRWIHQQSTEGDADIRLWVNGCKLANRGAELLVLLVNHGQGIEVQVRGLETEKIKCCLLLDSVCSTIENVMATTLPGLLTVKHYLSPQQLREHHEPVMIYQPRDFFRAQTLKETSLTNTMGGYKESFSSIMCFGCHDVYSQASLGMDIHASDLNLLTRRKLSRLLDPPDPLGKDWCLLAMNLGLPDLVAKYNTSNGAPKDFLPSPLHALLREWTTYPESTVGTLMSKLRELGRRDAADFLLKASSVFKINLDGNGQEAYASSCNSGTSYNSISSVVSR
Chain of ALK tyrosine kinase receptor (Homo sapiens) (Q9UM73 19-1620 limits assumed): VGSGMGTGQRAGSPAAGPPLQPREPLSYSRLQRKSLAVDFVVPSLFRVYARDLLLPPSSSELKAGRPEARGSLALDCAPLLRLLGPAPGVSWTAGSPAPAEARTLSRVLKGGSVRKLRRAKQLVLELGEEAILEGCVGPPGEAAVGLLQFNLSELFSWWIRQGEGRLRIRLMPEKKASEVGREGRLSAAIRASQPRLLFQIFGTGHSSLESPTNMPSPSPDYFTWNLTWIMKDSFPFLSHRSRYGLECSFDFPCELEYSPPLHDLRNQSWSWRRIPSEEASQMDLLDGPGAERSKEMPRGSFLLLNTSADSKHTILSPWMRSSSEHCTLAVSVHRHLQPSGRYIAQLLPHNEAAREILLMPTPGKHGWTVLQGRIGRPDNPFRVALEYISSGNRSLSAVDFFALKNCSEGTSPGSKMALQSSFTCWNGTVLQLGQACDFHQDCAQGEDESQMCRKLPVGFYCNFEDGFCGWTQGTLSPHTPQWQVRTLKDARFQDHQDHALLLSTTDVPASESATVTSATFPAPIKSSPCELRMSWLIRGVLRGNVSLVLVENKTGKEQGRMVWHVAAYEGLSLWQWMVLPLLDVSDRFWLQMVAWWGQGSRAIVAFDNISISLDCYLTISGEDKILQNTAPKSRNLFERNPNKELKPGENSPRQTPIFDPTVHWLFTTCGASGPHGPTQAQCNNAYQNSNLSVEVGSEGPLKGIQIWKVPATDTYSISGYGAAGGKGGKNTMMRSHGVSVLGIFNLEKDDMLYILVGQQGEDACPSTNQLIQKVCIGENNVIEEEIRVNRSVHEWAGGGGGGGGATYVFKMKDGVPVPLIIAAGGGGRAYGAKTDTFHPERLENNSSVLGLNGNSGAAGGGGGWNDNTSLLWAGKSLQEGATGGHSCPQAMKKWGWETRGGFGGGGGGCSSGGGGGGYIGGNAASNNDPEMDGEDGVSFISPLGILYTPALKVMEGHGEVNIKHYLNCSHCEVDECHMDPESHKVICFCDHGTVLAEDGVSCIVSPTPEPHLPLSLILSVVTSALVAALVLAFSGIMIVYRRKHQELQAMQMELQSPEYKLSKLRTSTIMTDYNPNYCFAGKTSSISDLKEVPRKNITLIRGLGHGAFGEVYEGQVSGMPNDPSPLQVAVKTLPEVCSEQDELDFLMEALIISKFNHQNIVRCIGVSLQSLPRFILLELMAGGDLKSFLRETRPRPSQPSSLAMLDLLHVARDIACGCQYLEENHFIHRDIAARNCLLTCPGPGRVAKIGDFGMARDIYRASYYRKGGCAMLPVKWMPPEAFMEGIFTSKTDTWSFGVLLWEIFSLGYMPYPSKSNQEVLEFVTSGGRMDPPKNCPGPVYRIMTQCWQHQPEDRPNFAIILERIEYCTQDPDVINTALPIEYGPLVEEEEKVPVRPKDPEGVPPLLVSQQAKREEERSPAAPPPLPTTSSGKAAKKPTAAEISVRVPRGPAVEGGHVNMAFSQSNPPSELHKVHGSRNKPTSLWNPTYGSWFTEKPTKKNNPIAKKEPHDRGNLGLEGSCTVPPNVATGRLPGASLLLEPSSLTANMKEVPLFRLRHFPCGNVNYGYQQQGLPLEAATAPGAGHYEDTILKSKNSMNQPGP
Chain of MAP kinase-activated protein kinase 3 (Homo sapiens) (Q16644 whole entry, looked up): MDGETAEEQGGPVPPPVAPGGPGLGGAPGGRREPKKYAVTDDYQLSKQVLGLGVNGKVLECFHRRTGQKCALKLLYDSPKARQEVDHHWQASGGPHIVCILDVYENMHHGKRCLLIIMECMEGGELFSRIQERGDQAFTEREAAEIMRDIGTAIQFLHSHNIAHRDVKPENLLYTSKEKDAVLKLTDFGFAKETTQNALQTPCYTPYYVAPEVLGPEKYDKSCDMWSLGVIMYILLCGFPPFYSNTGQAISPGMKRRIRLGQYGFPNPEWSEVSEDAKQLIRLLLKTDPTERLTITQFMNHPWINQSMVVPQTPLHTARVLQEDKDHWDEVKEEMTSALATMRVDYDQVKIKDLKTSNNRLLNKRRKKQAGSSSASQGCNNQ

What is called inhibition is how much of the control response was suppressed. Take `CC(C)[C@H](NC(=O)c1cc(-c2cnn3cc(-c4ccc(OCCN5CCCCC5)cc4)cnc23)cs1)C(F)(F)F`: the inhibition in test [1] was 0%. The fold change (FC) in test [2] was found to be 0.72.
With `O=C(N[C@@H](C1CC1)C(F)(F)F)c1cc(-c2cnn3cc(-c4ccc(F)cc4)cnc23)cs1`, the inhibition in test [3] is 0%. In test [4], the fold change (FC) stood at 0.
Take `CNC(=O)c1ccccc1Oc1nc(Nc2cc(OC)c(OC)c(OC)c2)ncc1Br`: the fold change (FC) worked out at 0 in test [5]; 0 in test [6]; 0.16 in [7]; 0.11 in [8]; 0 in [9]; 0.14 in [10].
